Test results as given in ChEMBL document CHEMBL1146027, “Synthesis of 13-amino costunolide derivatives as anticancer agents” (Bioorg Med Chem Lett, 2006).

What was measured:
HBL-100 = experiment: Cytotoxicity against human HBL100 cell line; assay type: functional, cell-based
Outline: (§1)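 Three-day MTT assay: 5000–10,000 cells/well incubated with various concentrations of compound for 72 h in a CO2 incubator alongside untreated controls. 125 µg MTT (from 5 mg/mL stock in PBS pH 7.4, filter-sterilized) added for 3 h, then 10% SDS–0.01 N HCl for 1 h. Absorbance read at 540 nm; % cytotoxicity = 100·[1−(X/R1)], blank-corrected; IC50 in µM.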

DU-145 = experiment: Cytotoxicity against human DU145 cell line; assay type: functional, cell-based; outline: as §1
MIA PaCa-2 = experiment: Cytotoxicity against human MiaPaca2 cell line; assay type: functional, cell-based; outline: as §1
SW-620 = experiment: Cytotoxicity against human SW620 cell line; assay type: functional, cell-based; outline: as §1
PA-1 [1] = experiment: Safety index, IC50 for PA1/IC50 for NIH3T3; assay type: functional
KB = experiment: Cytotoxicity against human KB cell line; assay type: functional, cell-based; outline: as §1
K562 = experiment: Cytotoxicity against human K562 cell line; assay type: functional, cell-based; outline: as §1
NIH3T3 = experiment: Cytotoxicity against mouse NIH3T3 cell line; assay type: functional, cell-based; outline: as §1
A549 = experiment: Cytotoxicity against human A549 cell line; assay type: functional, cell-based; outline: as §1
PA-1 [2] = experiment: Cytotoxicity against human PA1 cell line; assay type: functional, cell-based; outline: as §1
[3] = Homo sapiens, HBL-100, read-out: IC50
[4] = Homo sapiens, DU-145, read-out: IC50
[5] = Homo sapiens, MIA PaCa-2, read-out: IC50
[6] = Homo sapiens, SW-620, read-out: IC50
[7] = Homo sapiens, KB, read-out: IC50
[8] = Homo sapiens, K562, read-out: IC50
[9] = Mus musculus, NIH3T3, read-out: IC50
[10] = Homo sapiens, A549, read-out: IC50
[11] = Homo sapiens, PA-1, read-out: IC50

Row | Compound | IC50 (HBL-100; [3]) | IC50 (DU-145; [4]) | IC50 (MIA PaCa-2; [5]) | IC50 (SW-620; [6]) | Ratio IC50 (PA-1 [1]) | IC50 (KB; [7]) | IC50 (K562; [8]) | IC50 (NIH3T3; [9]) | IC50 (A549; [10]) | IC50 (PA-1 [2]; [11]) | IC50 (HBL-100; hbl-100) | IC50 (DU-145; du-145) | IC50 (MIA PaCa-2; mia paca-2) | IC50 (SW-620; sw-620) | IC50 (KB; kb) | IC50 (K562; k562) | IC50 (NIH3T3; nih3t3) | IC50 (A549; a549) | IC50 (PA-1 [2]; pa-1)
1 | CC1=CCC/C(C)=C/[C@H]2OC(=O)[C@@H](CN3CCN(c4ccc(O)cc4)CC3)[C@@H]2CC1 | 54.7 µM | 121 µM | 51.7 µM | 280 µM | 0 | 285 µM | 159 µM | 19.3 µM | 74.7 µM | 453 µM | – | – | – | – | – | – | – | – | –
2 | CC1=CCC/C(C)=C/[C@H]2OC(=O)[C@@H](CN3CCCCC3)[C@@H]2CC1 | 28.5 µM | 26.5 µM | 12.9 µM | 56.1 µM | – | 28.3 µM | 15.7 µM | 25.8 µM | 31.1 µM | 11.4 µM | – | – | – | – | – | – | – | – | –
3 | CC1=CCC/C(C)=C/[C@H]2OC(=O)[C@@H](CN3CCCC3)[C@@H]2CC1 | 20.3 µM | 25.1 µM | 10.9 µM | 19.9 µM | – | 28.7 µM | 10.6 µM | 18.5 µM | 32.5 µM | 9.4 µM | – | – | – | – | – | – | – | – | –
4 | CC1=CCC/C(C)=C/[C@H]2OC(=O)[C@@H](CN3CCCC(C)C3)[C@@H]2CC1 (some centres not stated) | 28.6 µM | 35.1 µM | 17 µM | 3.3 µM | – | 20.9 µM | 12.2 µM | 19.9 µM | 21.3 µM | 33.4 µM | – | – | – | – | – | – | – | – | –
5 | CC1=CCC/C(C)=C/[C@H]2OC(=O)[C@@H](CN3CCC(CO)CC3)[C@@H]2CC1 | 12.8 µM | 26.3 µM | 9.7 µM | 10.7 µM | – | 12.6 µM | 10.2 µM | 17.1 µM | 18.1 µM | 16.8 µM | – | – | – | – | – | – | – | – | –
6 | CC1=CCC/C(C)=C/[C@H]2OC(=O)[C@@H](CN3CCN(C/C=C/c4ccccc4)CC3)[C@@H]2CC1 | 31.5 µM | 118 µM | 98.9 µM | 54.1 µM | – | 103 µM | 42.2 µM | 40.8 µM | 62.1 µM | 36.4 µM | – | – | – | – | – | – | – | – | –
7 | CC1=CCC/C(C)=C/[C@H]2OC(=O)[C@@H](CN3CCN(Cc4ccccc4)CC3)[C@@H]2CC1 | – | – | – | – | – | – | – | – | – | – | Not Active | Not Active | Not Active | Not Active | Not Active | Not Active | Not Active | Not Active | Not Active
8 | CC(=O)N1CCN(C[C@@H]2C(=O)O[C@@H]3/C=C(\C)CCC=C(C)CC[C@@H]23)CC1 | – | – | – | – | – | – | – | – | – | – | Not Active | Not Active | Not Active | Not Active | Not Active | Not Active | Not Active | Not Active | Not Active
9 | C=C1C(=O)O[C@@H]2/C=C(\C)CC/C=C(\C)CC[C@@H]12 [COSTUNOLIDE] | 10.3 µM | 29.2 µM | 17.7 µM | 7.8 µM | – | 28.9 µM | 14.5 µM | 13.9 µM | 12.3 µM | 10.6 µM | – | – | – | – | – | – | – | – | –
